{"data": "Published values gathered from unrelated publications", "note": "Lines come from different studies, so protocols differ."}
{"Compound": "CNC(=O)Nc1cc(Oc2cncc(C)c2)c([C@H]2C[C@@H](O)C2)cn1", "host": "rat", "medium": "plasma", "measurement": "fraction unbound", "value": 0.32}
{"Compound": "CC(C)n1cc(C#N)c2cc(-n3cc(C(=O)O)cn3)ccc21", "host": "human", "medium": "plasma", "route": "oral", "dose": "10 mg", "notes": "single dose, fasted, healthy volunteers", "measurement": "Tmax", "value": "2.8 h"}
{"Compound": "Oc1c(Br)cc(Cl)c2cccnc12", "host": "Sprague-Dawley rat", "medium": "plasma", "route": "subcutaneous", "dose": "10 mg/kg", "measurement": "MRT", "value": "7.8 h"}
{"Compound": "O=C(Nc1cc(F)c(F)c(F)c1)c1ccc(F)c(S(=O)(=O)NCc2cccc(B(O)O)c2)c1", "host": "male Sprague-Dawley rat", "medium": "plasma", "route": "intravenous", "dose": "2 mg/kg", "measurement": "MRT(0-inf)", "value": "0.83 h"}
{"Compound": "CCOC(=O)[C@@]12C[C@@H]1[C@@H](n1ccc3c(NC)nc(C#Cc4ccc(Cl)s4)nc31)[C@H](O)[C@@H]2O", "host": "male Sprague-Dawley rat", "medium": "plasma", "route": "oral", "dose": "10 mg/kg", "measurement": "MRT", "value": "2.75 h"}
{"Compound": "Cc1cn2nc(-c3cc(=O)n4cc(N5CCNC6(CC6)C5)ccc4n3)cc(C)c2n1", "host": "rat", "medium": "plasma", "measurement": "fraction unbound", "value": 0.16}
{"Compound": "COc1ccc([C@@H]2CN(C(=O)[C@@H](O)CO)C[C@@]2(C)[C@@H](C)O)cc1OC1CN(c2ccc(C)cn2)C1", "host": "human", "medium": "plasma", "route": "oral", "dose": "10 mg", "notes": "single dose, healthy volunteers", "measurement": "Tmax", "value": "2 h"}
{"Compound": "CCc1cc(C(=O)NC)c2nccc(N3CCc4c(cc(Cn5ccnc5)cc4-c4cn(C)nc4C(F)(F)F)C3=O)c2c1", "host": "male Sprague-Dawley rat", "medium": "plasma", "route": "oral", "dose": "50 mg/kg", "notes": "single dose", "measurement": "MRT(0-inf)", "value": "2.2 h"}
{"Compound": "C[C@@H](Nc1cc(F)cc(F)c1)c1cc(C(=O)N(C)C)cc2c(=O)cc(N3CCOCC3)oc12", "host": "human", "medium": "plasma", "route": "oral", "dose": "240 mg", "notes": "patients", "measurement": "Tmax", "value": "2 h"}
{"Compound": "C=CC(=O)N(C)CCOc1c(N)ncnc1-c1cc(F)cc(NC(=O)c2ccc(C3CC3)cc2F)c1C", "host": "human", "medium": "blood", "route": "oral", "dose": "100 mg", "notes": "single dose, healthy volunteers", "measurement": "Tmax", "value": "1.03 h"}
